Activity calls are given as the source filed them.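 How the source made its calls, unless noted: active means viability at or below 30% in both replicate assays; inconclusive means viability at or below 30% in just one of the two assays; inactive means the rest.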

The nature of test [1]: HUVEC growth inhibition – cell-based, human, primary screen (AID 575).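 Further: 100% = median of untreated cell wells with 0.1% DMSO on each plate.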 To be noted: HUVEC proliferation, CellTiter-Glo luminescence, 72 h; at 10 µM; stronger effect = lower value. Put shortly: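 System – primary HUVEC, no more than 12 passages · Medium – Low-serum (2% FBS) EBM, supplemented · Times – 72 h exposure, 37 °C, 5% CO2, 30 min RT equilibration · Measured by – luminescent ATP assay · Read-out – % viability relative to median vehicle-well signal on each plate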
In general terms: In ATP-based viability assays light output follows the ATP content of the culture.

Test [2] is described as follows: H69AR cell proliferation blockers – human, duplicate replicates, primary screen (AID 580;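 active means viability at or under a set limit in both replicates, limit being median viability minus 3 SD, cut at about 48% in these data, passing the limit was not always enough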;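 further: 100% = mean luminescence of untreated wells and 0% = no signal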). To be noted: H69AR lung tumor cells viability, ATP luminescence, 72 h; at 10 µM; stronger effect = lower value.
Test [3] in a line: MRP1 drug-resistance reversers in H69AR cells – cell-based, doxorubicin co-treatment, pilot screen (AID 601;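 active means viability loss from added drug above about 55%, and viability with drug at most 40%, in both replicates, limit read from the data, passing the limit was not always enough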). To be noted: CellTiter-Glo, 72 h, at 10 µM; for differential viability (reversal): stronger effect = higher value.
The nature of test [4]: yeast transport mutant growth inhibition pilot in 384-well plates, post-Golgi transport modulator project (AID 636; in the data active means inhibition above about 31%). As to conditions: absorbance 615 nm, about 18 h, stronger effect = higher value.
The nature of test [5]: growth suppression of yeast trafficking mutant, preliminary HTS, modulators of trafficking downstream of Golgi apparatus project, 1536-format plate, OD 615 nm (AID 637; in the data active means inhibition above about 30%). As to conditions: yeast transport mutant growth, absorbance 615 nm, 18 h; stronger effect = higher value.
Setting [6] is: H69AR cells + 2 uM doxorubicin, measured here: viability with 2 uM doxorubicin, stronger effect = lower value.
[7] abbreviates: H69AR cells, compound alone cytotoxicity.

For orientation: viability means a read-out of living cells in per cent, often relative to untreated cells. As usually defined, the inhibition is the drop in the measured response relative to a control, in per cent. `Nc1nc(CN2CCOCC2)cs1`: the viability in test [1] was 101% (inactive); in test [2] it was 100% (inactive); in test [3] (setting [6]), 96.1%; in test [3] (setting [7]) it was 100%. Also, the differential viability (reversal) in test [3] (H69AR cells + 2 uM doxorubicin) was 3.83% (inactive). For the same compound, the figures for the inhibition in test [4] and in test [5] were -1.69% (inactive) and 0.95% (inactive), respectively.
Regarding `Cc1cc(C)c(OCC(=O)Nc2cccc(O)c2)cc1C`, the viability is 78.2% (inactive) in test [1], 101% (inactive) in test [2], 97.7% in test [3] (setting [6]) and 101% in test [3] (setting [7]). In test [3] (H69AR cells + 2 uM doxorubicin), the differential viability (reversal) is 3.2% (inactive). In addition, the inhibition in test [4] was -5.07% (inactive); in test [5], 3.97% (inactive).
`O=C1CC(Sc2nnc(-c3ccccc3)o2)C(=O)N1c1ccccc1` (stereo not given): the viability in test [1] is 96.3% (inactive); in test [2], 2.27% (active); in test [3] (setting [6]), 9.04%; in test [3] (setting [7]), 2.27%. In addition, in test [3] (H69AR cells + 2 uM doxorubicin), the differential viability (reversal) is -6.77% (inactive). Besides, the inhibition in test [4] is -6.13% (inactive); in test [5], -1.11% (inactive).
Take `c1ccc2[nH]c(CSc3nnc(-c4ccncc4)o3)nc2c1`: the viability was 104% (inactive) in test [1], 90.9% (inactive) in test [2], 96.7% in test [3] (setting [6]) and 90.9% in test [3] (setting [7]). Further, the differential viability (reversal) in test [3] (H69AR cells + 2 uM doxorubicin) is -5.82% (inactive). The inhibition was -2.24% (inactive) in test [4] and 2.06% (inactive) in test [5].
Take `CCC(=O)n1nc(-c2ccco2)nc1N`: the viability is 113% (inactive) in test [1], 110% (inactive) in test [2], 98.2% in test [3] (setting [6]) and 110% in test [3] (setting [7]). In addition, the differential viability (reversal) in test [3] (H69AR cells + 2 uM doxorubicin) is 11.3% (inactive). The inhibition in test [4] is 0.53% (inactive); in test [5] it was 5.4% (inactive).
For `CCCc1n[nH]c2c1/C(=N/O)CC(c1ccccc1)C2` (stereo not given), the viability in test [1] is 49.5% (inactive); in test [2], 66.1% (inactive); in test [3] (setting [6]), 80.6%; in test [3] (setting [7]) it was 66.1%. In addition, the differential viability (reversal) in test [3] (H69AR cells + 2 uM doxorubicin) was -14.4% (inactive). The inhibition was -2.34% (inactive) in test [4] and 2.86% (inactive) in test [5].
For the compound `CN(Cc1nc(-c2ccncc2)no1)S(=O)(=O)c1ccc(Br)cc1`, the viability was 90.4% (inactive) in test [1], 89.6% (inactive) in test [2], 93.9% in test [3] (setting [6]) and 89.6% in test [3] (setting [7]). In addition, the differential viability (reversal) in test [3] (H69AR cells + 2 uM doxorubicin) is -4.28% (inactive). For the same compound, the inhibition was -5.32% (inactive) in test [4] and 1.75% (inactive) in test [5].
Regarding `COc1ccc(C)cc1NC(=O)CCN1CCCC1`, the viability in test [1] is 105% (inactive); in test [2], 97.5% (inactive); in test [3] (setting [6]), 87.7%; in test [3] (setting [7]) it was 97.5%. Moreover, the differential viability (reversal) in test [3] (H69AR cells + 2 uM doxorubicin) was 9.77% (inactive). The results for the inhibition in test [4] and in test [5] were -6.13% (inactive) and 1.11% (inactive), respectively.
With `CN(C)S(=O)(=O)N1CCN(S(=O)(=O)c2ccc(F)cc2)CC1`, the viability in test [1] was 90.7% (inactive); in test [2] it was 101% (inactive); in test [3] (setting [6]), 96.1%; in test [3] (setting [7]) it was 101%. The differential viability (reversal) in test [3] (H69AR cells + 2 uM doxorubicin) is 4.42% (inactive). Also, the inhibition in test [4] was 2.8% (inactive); in test [5] it was -2.22% (inactive).
Take `COc1ccc(CCNc2oc(Cc3cccc4ccccc34)nc2C#N)cc1OC`: the viability in test [1] is 68.8% (inactive); in test [2] it was 73.1% (inactive); in test [3] (setting [6]), 80.4%; in test [3] (setting [7]), 73.1%. The differential viability (reversal) in test [3] (H69AR cells + 2 uM doxorubicin) was -7.3% (inactive). For the same compound, the inhibition in test [4] is -5.07% (inactive); in test [5], 1.9% (inactive).
Turning to `S=c1nc(C2CC2)[nH]c2ccccc12`, the viability was 78.3% (inactive) in test [1], 94% (inactive) in test [2], 88% in test [3] (setting [6]) and 94% in test [3] (setting [7]). For the same compound, the differential viability (reversal) in test [3] (H69AR cells + 2 uM doxorubicin) is 5.99% (inactive). For the same compound, the inhibition is -0.92% (inactive) in test [4] and 0.63% (inactive) in test [5].
As for `CN(C(=O)c1c(Cl)nc2sccn12)C1CCCCC1`, the viability was 106% (inactive) in test [1], 93.9% (inactive) in test [2], 77.5% in test [3] (setting [6]) and 93.9% in test [3] (setting [7]). Besides, in test [3] (H69AR cells + 2 uM doxorubicin), the differential viability (reversal) was 16.4% (inactive). Further, the inhibition was -5.53% (inactive) in test [4] and -5.4% (inactive) in test [5].
Take `COc1ccc(NC(=O)c2ccco2)cc1NC(=O)c1cccs1`: the viability in test [1] was 92.2% (inactive); in test [2] it was 88.5% (inactive); in test [3] (setting [6]), 92%; in test [3] (setting [7]), 88.5%. The differential viability (reversal) in test [3] (H69AR cells + 2 uM doxorubicin) is -3.49% (inactive). Also, the inhibition in test [4] was 0.13% (inactive); in test [5] it was 13.8% (inactive).
Take `CC1(c2ccncc2)Nc2ccccc2-c2nc3ccccc3n21` (stereo not given): the viability was 92.4% (inactive) in test [1], 99.2% (inactive) in test [2], 101% in test [3] (setting [6]) and 99.2% in test [3] (setting [7]). Further, the differential viability (reversal) in test [3] (H69AR cells + 2 uM doxorubicin) was -2.33% (inactive). The inhibition was -1.45% (inactive) in test [4] and -0.95% (inactive) in test [5].
Turning to `COc1ccccc1-c1ccc(Nc2cccc(C(C)=O)c2)nn1`, the viability in test [1] is 55.8% (inactive); in test [2] it was 71.6% (inactive); in test [3] (setting [6]), 55.8%; in test [3] (setting [7]), 71.6%. Further, the differential viability (reversal) in test [3] (H69AR cells + 2 uM doxorubicin) is 15.8% (inactive). Moreover, the inhibition in test [4] is -0.52% (inactive); in test [5] it was -4.92% (inactive).
Regarding `COc1ccc(N2C(=O)CC(N3CCN(S(=O)(=O)c4c(F)cccc4F)CC3)C2=O)cc1OC` (stereo not given), the viability is 107% (inactive) in test [1], 103% (inactive) in test [2], 94.3% in test [3] (setting [6]) and 103% in test [3] (setting [7]). The differential viability (reversal) in test [3] (H69AR cells + 2 uM doxorubicin) was 8.42% (inactive). For the same compound, the inhibition in test [4] is -2.34% (inactive); in test [5], -6.35% (inactive).
Take `CCc1c(C)nc(N2CCN(Cc3ccccc3)CC2)[nH]c1=O`: the viability was 115% (inactive) in test [1], 103% (inactive) in test [2], 84.6% in test [3] (setting [6]) and 103% in test [3] (setting [7]). The differential viability (reversal) in test [3] (H69AR cells + 2 uM doxorubicin) was 18.8% (inactive). The inhibition in test [4] is -0.53% (inactive); in test [5], 0.32% (inactive).
As to `COc1ccc(CCNS(=O)(=O)c2ccc3c(c2)OCCO3)cc1`, the viability is 109% (inactive) in test [1], 103% (inactive) in test [2], 92.6% in test [3] (setting [6]) and 103% in test [3] (setting [7]). For the same compound, the differential viability (reversal) in test [3] (H69AR cells + 2 uM doxorubicin) is 10.1% (inactive). In addition, the inhibition was -0.53% (inactive) in test [4] and -3.17% (inactive) in test [5].
Turning to `COc1ccc(C(=O)Cn2nnc(-c3cccs3)n2)cc1`, the viability in test [1] was 102% (inactive); in test [2], 90.9% (inactive); in test [3] (setting [6]) it was 85.9%; in test [3] (setting [7]), 90.9%. Besides, the differential viability (reversal) in test [3] (H69AR cells + 2 uM doxorubicin) is 4.98% (inactive). For the same compound, the inhibition in test [4] was -6.67% (inactive); in test [5], -3.65% (inactive).
For the compound `C=CCC(Nc1ccco1)c1ccccc1` (stereo not given), the viability in test [1] was 95.8% (inactive); in test [2], 102% (inactive); in test [3] (setting [6]), 87.8%; in test [3] (setting [7]), 102%. The differential viability (reversal) in test [3] (H69AR cells + 2 uM doxorubicin) was 14.1% (inactive). Besides, the inhibition in test [4] was -3.55% (inactive); in test [5] it was -0.32% (inactive).

The record behind these values is PubChem BioAssay.
